From ChEMBL document CHEMBL1121548, “Structure-activity relationships of pyrrole amidine antiviral antibiotics. 2. Preparation of mono- and tripyrrole derivatives of congocidine” (1980)

Key:
[1] = tested on: Human alphaherpesvirus 1; experiment: In vitro ability to inhibit synthesis of herpes simplex virus (HSV) DNA in isolated nuclei at dose 50 ug/mL
[2] = tested on: Human alphaherpesvirus 1; experiment: In vitro ability to inhibit synthesis of herpes simplex virus (HSV) DNA in isolated nuclei at dose 400 ug/mL
[3] = tested on: Nucleic Acid; experiment: In vitro ability to inhibit HSV DNA polymerase activity in vitro using activated calf thymus DNA as atemplate at dose 25 ug/mL; format: nucleic-acid assay; settings: herpes simplex virus
[4] = tested on: Nucleic Acid; experiment: In vitro ability to inhibit HSV DNA polymerase activity in vitro using activated calf thymus DNA as atemplate at dose 100 ug/mL; format: nucleic-acid assay; settings: herpes simplex virus
[5] = tested on: Nucleic Acid; experiment: In vitro ability to inhibit HSV DNA polymerase activity in vitro using activated calf thymus DNA as atemplate at dose 200 ug/mL; format: nucleic-acid assay; settings: herpes simplex virus
[6] = tested on: Human alphaherpesvirus 1; experiment: Compound were tested for their ability to inhibit HSV replication at their maximal nontoxic concentration; settings: herpes simplex virus
[7] = tested on: Human alphaherpesvirus 1; experiment: In vitro ability to inhibit synthesis of herpes simplex virus (HSV) DNA in isolated nuclei at dose 100 ug/mL
[8] = tested on: Nucleic Acid; experiment: In vitro ability to inhibit HSV DNA polymerase activity in vitro using activated calf thymus DNA as atemplate at dose 400 ug/mL; format: nucleic-acid assay; settings: herpes simplex virus
[9] = tested on: Nucleic Acid; experiment: In vitro ability to inhibit HSV DNA polymerase activity in vitro using activated calf thymus DNA as atemplate at dose 50 ug/mL; format: nucleic-acid assay; settings: herpes simplex virus
[10] = tested on: Human alphaherpesvirus 1; experiment: In vitro ability to inhibit synthesis of herpes simplex virus (HSV) DNA in isolated nuclei at dose 200 ug/mL
[11] = tested on: BSC-1; experiment: Evaluation of titer of virus progeny produced in untreated infected cells and in cells treated with the compound by plaque assay on BSC-1 cells.; format: functional, Cercopithecidae; design: concentration or dose not given beside the values
In short: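 HSV type 1-infected cell cultures were exposed to drug at the maximal nontoxic concentration. Toxicity means cell death within 2 days of drug incubation at 37 °C; the maximal nontoxic level is the concentration whose twofold increase causes toxicity. Progeny virus titer was determined by plaque assay on BSC-1 cells. Yield is expressed as a percentage of the untreated infected-cell yield (taken as 100%).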

[12] = tested on: Human alphaherpesvirus 1; experiment: In vitro ability to inhibit synthesis of herpes simplex virus (HSV) DNA in isolated nuclei at dose 25 ug/mL
[13] = tested on: Human alphaherpesvirus 2; experiment: Compound were tested for their ability to inhibit HSV replication at their maximal nontoxic concentration; 400 ug/mL of the drug was not toxic; format: functional, organism-based; settings: herpes simplex virus

Cl.Cl.Cn1cc(NC(=O)c2cc(NC(=O)c3cc(NC(=O)CN=C(N)N)cn3C)cn2C)cc1C(=O)NCCC(=N)N
inhibition at 50 µg/mL [1]: 84%
inhibition at 400 µg/mL [2]: 97%
inhibition [3]: 25%
inhibition [4]: 93%
inhibition [5]: 94%
Concentration [6]: 25 µg/mL
inhibition at 100 µg/mL [7]: 92%
inhibition [8]: 99%
inhibition [9]: 64%
inhibition at 200 µg/mL [10]: 97%
Inhibition [11]: 99.7%
inhibition at 25 µg/mL [12]: 78%

CC(CC#N)NC(=O)c1cc(NC(=O)c2cc(NC(=O)c3cc(NC(=O)CN=C(N)N)cn3C)cn2C)cn1C.Cl (stereo not drawn)
Concentration [13]: > 400 µg/mL
Inhibition [11]: 90.9%

Cl.Cl.Cn1cc(NC(=O)c2cc(NC(=O)CNC(=N)N)cn2C)cc1C(=O)NCCC(=N)N [CONGOCIDINE]
inhibition at 50 µg/mL [1]: 67%
inhibition at 400 µg/mL [2]: 88%
inhibition [3]: 30%
inhibition [4]: 78%
inhibition [5]: 90%
Concentration [6]: 5 µg/mL
inhibition at 100 µg/mL [7]: 61%
inhibition [8]: 93%
inhibition [9]: 61%
inhibition at 200 µg/mL [10]: 71%
Inhibition [11]: 98.1%
inhibition at 25 µg/mL [12]: 64%

Cl.Cl.Cn1cc(NC(=O)c2cc(NC(=O)c3cc(NC=O)cn3C)cn2C)cc1C(=O)NCCC(=N)N
inhibition at 50 µg/mL [1]: 85%
inhibition at 400 µg/mL [2]: 98%
inhibition [3]: 20%
inhibition [4]: 85%
inhibition [5]: 98%
Concentration [6]: 25 µg/mL
inhibition at 100 µg/mL [7]: 89%
inhibition [8]: 99%
inhibition [9]: 62%
inhibition at 200 µg/mL [10]: 95%
Inhibition [11]: 99.7%
inhibition at 25 µg/mL [12]: 79%

Cl.Cl.Cn1cc(NC(=O)c2cc(NC(=O)c3cc(NC(=O)CN=C(N)N)cn3C)cn2C)cc1C(=O)NCC(=N)N
inhibition [3]: 39%
inhibition [4]: 89%
inhibition [5]: 99%
Concentration [6]: 100 µg/mL
inhibition [8]: 99%
inhibition [9]: 83%
Inhibition [11]: 99.7%

Cl.Cn1cc(NC(=O)c2cc(NC(=O)c3cc(NC(=O)CN=C(N)N)cn3C)cn2C)cc1C(=O)NCCC#N
inhibition at 50 µg/mL [1]: 68%
inhibition at 400 µg/mL [2]: 89%
inhibition [3]: 12%
inhibition [4]: 68%
inhibition [5]: 79%
Concentration [6]: 50 µg/mL
inhibition [8]: 91%
inhibition [9]: 35%
inhibition at 200 µg/mL [10]: 87%
Inhibition [11]: 93.14%
inhibition at 25 µg/mL [12]: 56%

CC(CC(=N)N)NC(=O)c1cc(NC(=O)c2cc(NC(=O)c3cc(NC(=O)CN=C(N)N)cn3C)cn2C)cn1C.Cl.Cl (stereo not drawn)
inhibition at 50 µg/mL [1]: 73%
inhibition at 400 µg/mL [2]: 97%
inhibition [3]: 26%
inhibition [4]: 83%
inhibition [5]: 96%
Concentration [6]: 10 µg/mL
inhibition at 100 µg/mL [7]: 83%
inhibition [8]: 97%
inhibition [9]: 59%
inhibition at 200 µg/mL [10]: 91%
Inhibition [11]: 99.3%
inhibition at 25 µg/mL [12]: 56%
